Measurements collected from several papers.
Compare with care: the assays were run in different laboratories.
Target: Serine/threonine-protein kinase Nek11 (NEK11, Homo sapiens, UniProt Q8NG66)
One construct used (Q8NG66 1-645): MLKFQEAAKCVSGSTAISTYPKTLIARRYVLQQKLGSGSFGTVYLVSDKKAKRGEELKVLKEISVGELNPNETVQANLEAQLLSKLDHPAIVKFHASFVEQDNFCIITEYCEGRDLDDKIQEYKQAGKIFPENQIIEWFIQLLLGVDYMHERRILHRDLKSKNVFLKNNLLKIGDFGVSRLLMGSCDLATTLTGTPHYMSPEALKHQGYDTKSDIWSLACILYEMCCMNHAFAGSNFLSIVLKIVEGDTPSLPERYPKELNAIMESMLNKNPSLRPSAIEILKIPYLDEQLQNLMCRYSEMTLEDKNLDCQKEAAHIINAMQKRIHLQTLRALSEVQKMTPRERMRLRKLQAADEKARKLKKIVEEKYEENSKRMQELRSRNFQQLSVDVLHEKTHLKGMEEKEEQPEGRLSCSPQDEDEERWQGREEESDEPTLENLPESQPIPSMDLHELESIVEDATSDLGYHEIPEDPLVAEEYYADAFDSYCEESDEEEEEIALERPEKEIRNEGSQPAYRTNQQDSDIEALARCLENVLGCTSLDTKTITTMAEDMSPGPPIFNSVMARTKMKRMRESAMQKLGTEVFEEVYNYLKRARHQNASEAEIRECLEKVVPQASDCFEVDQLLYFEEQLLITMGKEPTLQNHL

SMILES	observed	technique	concentration	remaining binding [%]
CN(C)c1nccc(-c2cnn3ncccc23)n1	binding		1 µM	100
COc1cnc(Nc2cccc(S(N)(=O)=O)c2)nc1N1CCN(c2ccccc2)CC1	binding	competition with immobilised ligand	1 µM	90
CN(c1nccc(-c2cnn3ncccc23)n1)C1CC1	binding		1 µM	100
CNCc1ccccc1-c1csc([C@H](C)Nc2nc(C)nc3cc(OC)c(OC)cc23)c1	cell-free assay	competition with immobilised ligand	1 µM	100
Nc1ncc2c(n1)-c1c([nH]c3ccc(C#CC4CC4)cc13)CCCC2	binding	competition with immobilised ligand	1 µM	84
O=C(NCCCC1CCCCC1)c1ccc(CNC(=O)c2cnn(-c3ccccc3)c2C(F)(F)F)cc1	cell-free assay	competition with immobilised ligand	0.1 µM	100
CC1CCCN1c1nccc(-c2cnn3ncccc23)n1 (stereo not drawn)	binding		1 µM	100
O=C(Nc1c[nH]nc1C(=O)NC1CCNCC1)c1cc(F)cc(F)c1	binding	competition with immobilised ligand	1 µM	91
N[C@@H]1CCN(c2nccc(-c3cnn4ncccc34)n2)C1	binding		1 µM	100
Cc1cc(-n2nc(Cc3cc(F)cc(C(F)(F)F)c3)nc2C)ccc1C(N)=O	cell-free assay	competition with immobilised ligand	1 µM	100
CN(C)c1nccc(-c2cnc3ncccn23)n1	binding		1 µM	81
Cc1cnc(Nc2ccc(C(=O)N3CCC(N4CCCC4)CC3)cc2)nc1-c1cc2ccccc2s1	binding	competition with immobilised ligand	1 µM	64
CN(CCCC(F)(F)F)c1nccc(-c2cnn3ncccc23)n1	binding		1 µM	100
COc1ccc2c(c1)O[C@H](c1ccc(OC)c(OC)c1)C[C@@H]2NC(=O)C1(c2ccc3c(c2)OC(F)(F)O3)CC1	cell-free assay	competition with immobilised ligand	1 µM	88
O=C(NCCCN1CCOCC1)c1ccc(Nc2nccc(-c3cc4ccccc4s3)n2)cc1	binding	competition with immobilised ligand	1 µM	75
O=C(N[C@H]1CCCCC/C=C\C2C[C@@]2(C(=O)O)NC(=O)[C@@H]2C[C@@H](Oc3ccncc3)CN2C1=O)OC1CCCC1 (stereo partly drawn)	binding	competition with immobilised ligand	1 µM	100
O=C(c1ccc(Nc2ncc(Cl)c(-c3cc4ccccc4s3)n2)cc1)N1CCC(N2CCCC2)CC1	binding	competition with immobilised ligand	1 µM	80
CCN1CCN(Cc2ccc(C(=O)Nc3ccc(C)c(Oc4ccc5c(c4)CC(=O)N5)c3)cc2C(F)(F)F)CC1	binding	competition with immobilised ligand	1 µM	100
c1cncc(-c2cccc(Nc3nccc(NC4CCCCC4)n3)c2)c1	binding	competition with immobilised ligand	10 µM	100
COc1ncc2cc3ccccc3nc2c1C#N	cell-free assay	competition with immobilised ligand	5 µM	60
COCCOc1nc(-c2ccc(Cl)nc2)nc2c1CN(C(=O)c1ncn3ccccc13)CC2	cell-free assay	competition with immobilised ligand	0.1 µM	100
